Several values for one entry are separate records, joined by “and”; a condition that tells them apart may be missing. Equal entries are not always repeated. Activity calls are given as the source filed them. The calls are words filed in the database; no cut-off is given here.
Columns and labels:
[1] = target: Metabotropic glutamate receptor 3 (Homo sapiens, UniProt Q14832); assay: Agonist potency against cloned Metabotropic glutamate receptor 3; type: functional
Outline: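 mGluR3 activity was measured on a chimeric mGluR3/1a receptor, which carries mGluR3 pharmacology but couples to phospholipase C. Agonist response was read as accumulation of inositol phosphates.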

CHO [2] = assay: Inhibitory activity against N-acetyl-L-aspartyl-L-glutamate (NAAG) peptidase of rat stably expressed in CHO cells at 100 uM; type: cell-based
CHO [3] = assay: Inhibitory activity against N-acetyl-L-aspartyl-L-glutamate (NAAG) peptidase of rat stably expressed in CHO cells at 100 uM; NA=no activity; type: cell-based

Metabotropic glutamate receptor 3, sequence (Q14832 whole entry): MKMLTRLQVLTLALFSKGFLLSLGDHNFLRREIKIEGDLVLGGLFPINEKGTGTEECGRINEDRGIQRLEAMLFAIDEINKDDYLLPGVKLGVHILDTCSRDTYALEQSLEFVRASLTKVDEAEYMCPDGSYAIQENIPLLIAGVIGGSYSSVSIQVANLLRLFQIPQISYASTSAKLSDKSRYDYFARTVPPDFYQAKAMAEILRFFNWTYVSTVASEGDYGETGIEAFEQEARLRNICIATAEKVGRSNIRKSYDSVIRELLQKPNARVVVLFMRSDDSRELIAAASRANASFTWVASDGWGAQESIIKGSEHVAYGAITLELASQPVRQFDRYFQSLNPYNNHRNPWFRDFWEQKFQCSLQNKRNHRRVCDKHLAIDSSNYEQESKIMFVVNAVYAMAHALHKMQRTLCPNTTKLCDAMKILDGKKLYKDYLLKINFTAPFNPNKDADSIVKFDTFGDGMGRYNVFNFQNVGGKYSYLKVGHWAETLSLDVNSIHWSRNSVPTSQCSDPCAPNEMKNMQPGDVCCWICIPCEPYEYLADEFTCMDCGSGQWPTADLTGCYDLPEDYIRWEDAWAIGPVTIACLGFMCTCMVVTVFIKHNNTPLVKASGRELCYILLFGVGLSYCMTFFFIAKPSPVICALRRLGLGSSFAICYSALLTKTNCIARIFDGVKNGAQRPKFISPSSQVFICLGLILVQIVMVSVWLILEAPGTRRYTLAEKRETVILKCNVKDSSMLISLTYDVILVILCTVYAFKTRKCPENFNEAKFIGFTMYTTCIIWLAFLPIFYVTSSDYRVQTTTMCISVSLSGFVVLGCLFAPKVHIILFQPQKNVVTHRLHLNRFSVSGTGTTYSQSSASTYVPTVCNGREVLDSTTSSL

| SMILES | EC50 [1] | inhibition (CHO [2]) | inhibition (CHO [3]) |
| --- | --- | --- | --- |
| O=C(O)CC[C@H](CP(=O)(O)C[C@H](CCC(=O)O)C(=O)O)C(=O)O | 33 µM | – | – |
| O=C(O)CCC(=O)CC(CCC(=O)O)C(=O)O (stereo unspecified) | – | 35% | – |
| O=C(O)CCC(CC(=O)CC(CCC(=O)O)C(=O)O)C(=O)O (stereo unspecified) | > 300 µM | – | inactive |
| O=C(O)CCC(CP(=O)(O)CC(CCC(=O)O)C(=O)O)C(=O)O (stereo unspecified) | 39 µM and 45 µM and 51 µM | 21.7% and 6.9% and 22.3% | – |

Reference: ChEMBL document CHEMBL1133715, “Dual function glutamate-related ligands: discovery of a novel, potent inhibitor of glutamate carboxypeptidase II possessing mGluR3 agonist activity” (J Med Chem, 2000)
